# Assay outcomes from PubChem.
# TRPML3 agonist: human mucolipin-3 channel agonism | Q8TDD5 | HEK293 TRPML3-YFP, Fluo-8 calcium fluorescence; 100% = the carbachol control signal | activation, % at 3 µM | actives 0.29% (n = 220,000);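 active = activation above its plate's cutoff, the mean activation of the plate's test wells plus 3 SD, cut at about 12% in these data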;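 also: 0% = DMSO only wells and 100% = carbachol wells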
# Target sequence (Q8TDD5 whole entry, looked up): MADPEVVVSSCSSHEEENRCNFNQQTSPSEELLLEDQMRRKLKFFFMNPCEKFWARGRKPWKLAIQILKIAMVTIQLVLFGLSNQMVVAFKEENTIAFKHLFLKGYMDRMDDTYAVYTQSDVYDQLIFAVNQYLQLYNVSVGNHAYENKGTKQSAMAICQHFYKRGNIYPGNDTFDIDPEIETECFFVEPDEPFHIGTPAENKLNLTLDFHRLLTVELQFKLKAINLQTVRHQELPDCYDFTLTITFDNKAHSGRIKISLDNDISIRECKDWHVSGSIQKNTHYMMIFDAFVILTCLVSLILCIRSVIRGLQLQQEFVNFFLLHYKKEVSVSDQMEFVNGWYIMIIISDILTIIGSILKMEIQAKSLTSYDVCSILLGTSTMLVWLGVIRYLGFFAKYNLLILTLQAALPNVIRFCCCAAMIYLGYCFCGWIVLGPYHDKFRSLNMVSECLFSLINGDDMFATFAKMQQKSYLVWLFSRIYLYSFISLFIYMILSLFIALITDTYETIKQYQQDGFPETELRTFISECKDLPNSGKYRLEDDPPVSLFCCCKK
#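 Material: HEK293 cells stably carrying human TRPML3-YFP; compound dosing: single dose, 3 µM final nominal compound, 0.3% DMSO final; incubation: 1-h 37 °C dye load, 5-s basal, 120-s post-compound reads; technique: Fluo-8 intracellular calcium fluorescence, excitation 470-495 nm, emission 515-575 nm; read-out basis: percent activation from peak-to-basal fluorescence ratio, scaled between DMSO and carbachol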
# OX1R antag-1: blocks the human orexin 1 receptor; actives 1.8% (n = 330,000); OX1R-expressing cells, FRET antagonist read-out; O43613; inhibition, % at 6.6 µM; in the data active = inhibition mostly above about 38%, no sharp cut-off; inactive = mostly below about 40%;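 also: 0% = agonist challenge alone and 100% = reference antagonist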
# OX1R antag-2: antagonists of human orexin 1 receptor. O43613. CHO/OX1R cells, Fluo-8 calcium fluorescence, orexin A. inhibition, % at 5 µM. actives 0.43% (n = 330,000);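 active = inhibition above its plate's threshold, mean inhibition of all tested compounds on the plate plus 3 SD, cut at about 37% in these data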;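 also: 0% = orexin A challenge wells and 100% = SB-334867-A antagonist wells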
# CHO parental Ca: signal in parental CHO cells, OX1R antagonist counter-screen; AID 463079; actives 0.63% (n = 330,000); inhibition, % at 5.6 µM; parental CHO-K1, ATP-induced calcium, Fluo-8 fluorescence;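 active = inhibition above that plate's mean sample inhibition plus 3 SD, cut at about 26% in these data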;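 also: 0% = ATP-challenged DMSO wells and 100% = DMSO wells without ATP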
#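 Measured by: calcium-sensitive Fluo-8 fluorescence / Test system: CHO parental line / Controls: ATP-challenged DMSO wells low, unchallenged DMSO wells high / Measure: % inhibition / Compound: single nominal dose of 5.6 µM per compound / Replicates: single well per compound, no replicates / Reagent: ATP as calcium-mobilizing challenge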
# zfTRPN1 agonist: zebrafish TRPN1 (NompC) channel agonism | HEK293 zebrafish TRPN1-YFP, Fluo-8 calcium fluorescence; 100% = response to 87 µM carbachol | actives 0.18% (n = 220,000) | AID 1424 | activation, % at 3 µM;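 active = activation above its plate's cutoff, the mean activation of test wells on that plate plus 3 SD, cut at about 19% in these data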;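 also: 0% = DMSO alone and 100% = 87 µM carbachol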
#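 Assay system: Zebrafish TRPN1-YFP in HEK293 cells | Incubation: Dye loading 1 h at 37 °C, then 30 min room temperature | Measured by: Kinetic Fluo-8 fluorescence, ex 470-495, em 515-575 nm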
# * = called active by the depositor; / = no result shown. Only some compounds are listed: those with a hit (about 2.5% of all), similar ones and a draw of the others.
SMILES,TRPML3 agonist,OX1R antag-1,OX1R antag-2,CHO parental Ca,zfTRPN1 agonist
C/C(=N\NC(=O)c1cc(Br)ccc1O)c1cccc(NC(=O)c2ccccc2F)c1,/,59.2*,-14.6,-7.7,/
COc1cc(NC(=O)COC(=O)c2cnccn2)c(C)cc1[N+](=O)[O-],-0.2,25.3,-9.6,-5.1,0.5
CCOC(=O)C1(CCOc2ccccc2)CCN(Cc2cccc(OC)c2OC)CC1,/,21.6,-16.8,37.4*,/
N=c1c(C(=O)NCC2CCCO2)cc2c(=O)n3ccccc3nc2n1Cc1cccnc1 (centres undefined),0.7,73.0*,-2.6,2.1,0.2
O=C(Cc1c(Cl)cccc1Cl)N1CCN(S(=O)(=O)c2cccs2)CC1,/,-1.9,-0.6,-9.3,/
CCOC(=O)c1ccc(NC(=O)CCNS(=O)(=O)c2cc(Br)cnc2N)cc1,/,29.4,2.5,1.9,/
O=C(Nc1nc(-c2ccc3c(c2)OCCO3)cs1)c1ccco1,/,35.2,-3.6,-10.6,/
O=C(c1cccc(OC2CCN(Cc3ccc(F)cc3Cl)CC2)c1)N1CCCC1,/,12.0,-29.8,-12.5,/
C[C@@H]1COC(=O)CCC/C=C\C[C@@H](CC(=O)N(CCO)Cc2ccccc2)C(=O)N1,/,0.9,-10.8,-13.5,/
Cc1c(C(=O)Nc2ccncc2)sc2nc(-c3ccccc3)cn12,3.5,37.2*,-6.4,13.3,8.0
Cn1c2ccccc2c2c(=O)oc3ccccc3c21,/,61.3*,25.1,-5.5,/
CCN(CC)c1ccc(C=C2C(=O)OC3(CCCCC3)OC2=O)cc1,2.0,10.5,5.8,-1.9,3.0
N=c1c(C(=O)NC2CCCCC2)cc2c(=O)n3ccccc3nc2n1Cc1cccnc1,/,32.2,-21.4,-8.4,/
Cc1ccccc1OCC(=O)N(Cc1nnc(-c2ccc(Cl)cc2)o1)C(C)C,/,39.3*,8.6,-38.0,/
O=C(NC1CCCC1)c1ccc([N+](=O)[O-])s1,0.7,61.1*,-33.1,3.7,-0.6
Cc1ccc(-n2c(SC3CCOC3=O)nc3ccccc3c2=O)cc1 (centres undefined),-0.7,-3.1,-17.3,-14.9,-1.9
COc1cc(/C=C2\SC(=S)N(CCC(=O)N3CCCCC3)C2=O)cc(OC)c1OC,/,11.9,-2.6,-17.4,/
COC(=O)Cn1c(O)c(N=NC(=O)CNC(=O)c2ccncc2)c2ccccc21,/,70.2*,-11.5,-10.6,/
CCOc1ccc(/C=N/NC(=O)c2ccccc2Cl)cc1CN1CC2CC(C1)c1cccc(=O)n1C2 (centres undefined),/,36.8*,-14.5,-30.1,/
Nc1nc(-c2cc(Cl)cc(Cl)c2OC(F)F)cs1,-0.8,5.6,-17.0,-5.1,-1.5
CC(C)(C)OC(=O)C[C@@H]1C/C=C\C[C@@H](CC(=O)NCCO)C(=O)N[C@H](Cc2ccccc2)COC1=O,/,4.6,-11.9,-7.8,/
CSc1nc(O)c(N=Nc2ccc(F)cc2F)c(=O)[nH]1,/,45.1*,-12.0,-5.2,/
Cc1ccc2nc(-c3ccc(NC(=O)CN(c4ccccc4C)S(C)(=O)=O)cc3)sc2c1,-0.5,12.1,-0.8,27.1,-0.8
CC(=O)N1c2ccccc2N2C(c3c(C)c(C)cc(C)c3C)=NON12,-0.6,/,/,/,-2.2
Cc1sc2nc(CSC(C)C(=O)N(C)CC(=O)Nc3ccccc3C(F)(F)F)[nH]c(=O)c2c1C (centres undefined),/,70.8*,6.8,-23.1,/
SMILES,TRPML3 agonist,OX1R antag-1,OX1R antag-2,CHO parental Ca,zfTRPN1 agonist
O=C(CN1C(=O)c2cccc3cccc(c23)C1=O)NCCCO,/,56.9*,-5.5,-1.7,/
COc1ccc(CNC(=O)CCS(=O)(=O)c2cccc3nonc23)cc1,0.2,35.8,-1.6,-5.3,0.9
CC(=N/O)/C(C)=N\NC(=O)c1ccccn1,0.8,26.8,-3.3,15.8,1.5
COc1ccc(C(=O)O)cc1S(=O)(=O)N(CCc1ccccc1)Cc1ccccc1,0.7,4.9,8.9,14.8,2.3
O=[N+]([O-])c1ccc(N2CCCC2)nc1,0.7,42.0*,-5.5,-15.4,-0.9
CCOc1ccc(-c2nc(CSCC(=O)NCC3CCCO3)c(C)o2)cc1 (centres undefined),/,12.1,-27.3,-23.7,/
Cc1ccc(CC(=O)N2CCN(S(=O)(=O)c3ccccc3)CC2)cc1C,/,14.0,-17.3,-10.9,/
CCN1C(=O)c2cccc3c(S(=O)(=O)Nc4ccccc4OC)ccc1c23,123.0*,16.4,-17.4,-14.0,46.4*
Cc1ccc(S(=O)(=O)N(C)c2ccc(OCC(=O)Nc3nc4ccccc4s3)cc2)cc1,2.9,57.2*,2.5,15.3,1.3
Cc1cc(C)c(NC(=O)CSc2nnc(Cc3cccn3C)n2-c2ccc(F)cc2)c(C)c1,-0.4,59.6*,-7.9,-18.4,-0.1
O=C(N/N=C/c1ccco1)c1cc([N+](=O)[O-])cc([N+](=O)[O-])c1,0.9,63.6*,-6.3,-14.2,-0.9
CC1CC(C)CN(CCCNC(=O)C2CCN(c3ncnc4c3sc3cccc(F)c34)CC2)C1 (centres undefined),0.4,54.8*,-4.7,-27.6,0.3
Cc1ccc(SCC(=O)N(Cc2nc(-c3ccccc3)no2)C(C)C)cc1,-0.6,62.5,35.1,45.8*,-0.7
O=C(NCc1cccc(C(F)(F)F)c1)c1cc(Cl)cc(Cl)c1,0.0,41.7*,-32.5,-22.1,-0.3
O=C(Nc1ccc(OC(F)F)c(Cl)c1)Nc1ccc2c(c1)OCO2,2.7,44.1,45.1*,36.5*,4.2
CC1=CC(=O)c2ccccc2C1=O,1.1,8.2,-11.7,-6.2,1.5
COc1ccc(NC(=O)Nc2ccc3c(c2)N(C)C(=O)CS3)cc1Cl,3.8,46.5,44.5,31.4*,12.7
O=C(COC(=O)c1ccc[n+]([O-])c1)Nc1cc([N+](=O)[O-])ccc1Cl,/,25.8,-4.0,-3.5,/
CCOc1cccc(NC(=O)/C(C#N)=C\c2cn(CC(=O)O)c3ccccc23)c1,/,55.2*,0.2,-9.2,/
Cc1c(Cl)cccc1NC(=S)N(Cc1cccnc1)Cc1ccccc1Cl,-1.7,16.4,8.8,-21.7,-0.2
C=CCn1c(O)c(N=Nc2ccccc2)c2ccccc21,/,22.4,-10.6,-7.4,/
Cn1nnnc1SCc1nnc(-c2ccccc2Br)o1,0.2,2.5,-15.0,1.7,0.6
COc1cc(N)c(Cc2nccc3cc(OC)c(OC)cc23)cc1OC,0.8,18.7,-19.7,-24.4,1.1
Cc1cc(/C=C\c2ccc3cc(N(C)C)ccc3[n+]2C)c(C)n1-c1ccccc1,/,80.2*,51.0*,54.0*,/
Oc1[nH]c2ccccc2c1N=NC(=S)N1CCOCC1,0.2,19.5,-10.2,9.3,0.3
SMILES,TRPML3 agonist,OX1R antag-1,OX1R antag-2,CHO parental Ca,zfTRPN1 agonist
COc1ccc(-c2csc(Nc3ccc(S(=O)(=O)Nc4cc(C)on4)cc3)n2)cc1,-0.7,40.4*,10.2,4.8,-2.7
CCSc1nnc2c(n1)[nH]c1c(C)cccc12,1.8,40.2*,-6.7,1.0,4.9
CSc1nccn1CC(=O)Nc1ccc(F)cc1,-0.7,6.7,-11.8,40.8*,-0.2
COc1ccc(CCNC(=O)c2coc(=O)c(Br)c2)cc1,/,10.7,-22.9,-7.2,/
O=C(CC1CC2CCC1C2)N1CCN(S(=O)(=O)c2ccccc2C(F)(F)F)CC1 (centres undefined),/,-1.5,-19.9,-26.6,/
C#CCN1c2ccccc2Sc2cccnc21,/,26.3,-6.6,-0.1,/
O=C(Nc1ccc(Oc2ccc(Cl)cc2)c(Cl)c1)c1cc(I)cc(I)c1O,/,48.9*,5.4,1.6,/
